Results from ChEMBL document CHEMBL3352737, “Discovery of potent and selective spiroindolinone MDM2 inhibitor, RO8994, for cancer therapy” (Bioorg Med Chem, 2014).

Columns and labels:
[1] = Antiproliferative activity against wild-type p53 expressing human HCT116 cells assessed as inhibition of cell proliferation by MTT assay; type: functional, cell-based; settings: HCT-116
[2] = tested on: RKO; assay: Antiproliferative activity against wild-type p53 expressing human RKO cells assessed as inhibition of cell proliferation by MTT assay; type: functional, cell-based
[3] = tested on: SW480; assay: Antiproliferative activity against p53 mutant expressing human SW480 cells assessed as inhibition of cell proliferation by MTT assay; type: functional, cell-based
[4] = tested on: MDA-MB-435; assay: Antiproliferative activity against p53 mutant expressing human MDA-MB-435 cells assessed as inhibition of cell proliferation by MTT assay; type: functional, cell-based
[5] = target: T1, Tumour suppressor p53/oncoprotein Mdm2 (Homo sapiens, UniProt Q00987); assay: Inhibition of p53-MDM2 (unknown origin) interaction using 0.2% BSA buffer after 1 hr by HTRF assay; type: protein assay
T1 sequence (P04637 whole entry): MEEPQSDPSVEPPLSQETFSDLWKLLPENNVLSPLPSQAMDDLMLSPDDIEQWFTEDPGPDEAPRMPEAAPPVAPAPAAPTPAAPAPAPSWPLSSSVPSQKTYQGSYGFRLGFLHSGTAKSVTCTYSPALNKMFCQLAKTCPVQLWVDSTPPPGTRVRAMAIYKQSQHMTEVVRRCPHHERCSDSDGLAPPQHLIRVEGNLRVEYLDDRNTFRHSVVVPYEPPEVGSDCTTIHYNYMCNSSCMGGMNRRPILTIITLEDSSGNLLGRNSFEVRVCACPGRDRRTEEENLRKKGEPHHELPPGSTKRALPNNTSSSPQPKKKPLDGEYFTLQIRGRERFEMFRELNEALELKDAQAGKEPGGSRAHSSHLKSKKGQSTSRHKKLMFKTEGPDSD
T1 sequence (Q00987 whole entry): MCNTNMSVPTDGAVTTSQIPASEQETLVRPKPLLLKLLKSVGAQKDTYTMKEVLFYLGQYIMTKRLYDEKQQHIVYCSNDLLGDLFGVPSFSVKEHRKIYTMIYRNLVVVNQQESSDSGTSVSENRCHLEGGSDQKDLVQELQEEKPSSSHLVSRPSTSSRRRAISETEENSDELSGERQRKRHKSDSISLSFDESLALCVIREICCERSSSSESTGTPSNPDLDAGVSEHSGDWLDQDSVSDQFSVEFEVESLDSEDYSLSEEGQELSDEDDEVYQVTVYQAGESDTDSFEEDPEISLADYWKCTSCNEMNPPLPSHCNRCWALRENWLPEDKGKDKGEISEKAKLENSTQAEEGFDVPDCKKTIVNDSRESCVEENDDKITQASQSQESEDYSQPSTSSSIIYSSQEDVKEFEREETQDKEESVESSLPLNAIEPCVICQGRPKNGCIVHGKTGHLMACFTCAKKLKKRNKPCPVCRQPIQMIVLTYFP

[6] = target: T1, Tumour suppressor p53/oncoprotein Mdm2; assay: Inhibition of p53-MDM2 (unknown origin) interaction using 0.02% BSA buffer after 1 hr by HTRF assay; type: protein assay
[7] = Cmax in C57 mouse at 25 mg/kg, po; type: ADME, organism-based; design: dose 25 mg/kg, route oral; settings: in vivo
In short: (§1)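 Male C57 mice received a single dose, given orally or intravenously in separate arms. Plasma pharmacokinetic parameters were derived from the resulting concentration–time data and reported as means.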

[8] = Total plasma clearance in C57 mouse at 5 mg/kg, iv; type: ADME, organism-based; design: dose 5 mg/kg, route intravenous; in short: as §1
[9] = Apparent terminal half life in C57 mouse at 5 mg/kg, iv; type: ADME, organism-based; design: dose 5 mg/kg, route intravenous; settings: in vivo, read-out: betat1/2(app) (converted); in short: as §1
[10] = Oral bioavailability in C57 mouse at 25 mg/kg; type: ADME, organism-based; settings: in vivo; in short: as §1
[11] = Cmax in C57 mouse at 50 mg/kg, po; type: ADME, organism-based; design: dose 50 mg/kg, route oral; settings: in vivo; in short: as §1
[12] = Oral bioavailability in C57 mouse at 50 mg/kg; type: ADME, organism-based; settings: in vivo; in short: as §1

Row | SMILES | IC50 [3] [nM] | IC50 [4] [nM] | IC50 [5] [nM] | IC50 [6] [nM] | Cmax [7] [ng/mL] | clearance [8] [mL/min/kg] | half-life [9] [h] | bioavailability [10] [%] | Cmax [11] [ng/mL] | bioavailability [12] [%] | IC50 [1] [nM] | IC50 [2] [nM]
1 | COc1cc(NC(=O)[C@@H]2N[C@@H](CC(C)(C)C)[C@@]3(C(=O)Nc4cc(Cl)ccc43)[C@H]2c2cccc(Cl)c2F)ccc1C(=O)O | 14400 | 11500 |  |  |  |  |  |  |  |  | 50 | 240
2 | COc1cc(NC(=O)[C@H]2N[C@H](CC(C)(C)C)[C@]3(C(=O)Nc4cc(Cl)ccc43)[C@@H]2c2cccc(Cl)c2F)ccc1C(=O)O |  |  | 3740 | 3090 |  |  |  |  |  |  |  | 
3 | CC(C)(C)C[C@@H]1N[C@@H](C(=O)Nc2ccc(C(N)=O)cc2)[C@H](c2cccc(Cl)c2F)[C@]12C(=O)Nc1cc(Cl)ccc12 | 14300 | 11600 | 5 | 5 |  | 3.5 | 10.4 |  | 8300 | 63 | 70 | 150
4 | CC(C)(C)C[C@@H]1N[C@@H](C(=O)Nc2ccc(OCCO)cc2)[C@H](c2cccc(Cl)c2F)[C@]12C(=O)Nc1cc(Cl)ccc12 | 11300 | 10800 | 8 |  |  |  |  |  |  |  | 180 | 280
5 | CC(C)(C)C[C@@H]1N[C@@H](C(=O)Nc2ccc(C(N)=O)cc2)[C@H](c2cccc(Cl)c2F)[C@]12C(=O)Nc1cc(Cl)c(F)cc12 | 15200 | 10900 |  |  |  | 2.6 | 8.8 |  | 8700 | 45 | 180 | 430
6 | CC(=O)N1CCCC([C@]2(Cc3cccc(Cl)c3)C(=O)Nc3cc(Cl)ccc32)C1 (stereo partly specified) |  |  | 3900 |  |  |  |  |  |  |  |  | 

Second part, led by results:

Row | IC50 [3] [nM] | IC50 [4] [nM] | IC50 [5] [nM] | IC50 [6] [nM] | Cmax [7] [ng/mL] | clearance [8] [mL/min/kg] | half-life [9] [h] | bioavailability [10] [%] | Cmax [11] [ng/mL] | bioavailability [12] [%] | SMILES | IC50 [1] [nM] | IC50 [2] [nM]
7 | 9800 | 12100 |  |  | 800 | 34.6 | 11.1 | 21 |  |  | COc1cc(C(=O)O)ccc1NC(=O)[C@@H]1N[C@@H](CC(C)(C)C)[C@@]2(C(=O)Nc3cc(Cl)ccc32)[C@H]1c1cccc(Cl)c1F | 10 | 20
8 | 3960 | 6920 |  |  |  |  |  |  |  |  | COc1cc(NC(=O)[C@@H]2N[C@@H](CC(C)(C)C)[C@@]3(C(=O)Nc4cc(Cl)ccc43)[C@H]2c2cccc(Cl)c2F)ccc1C(N)=O | 80 | 90
9 | 7100 | 10000 | 7 | 7 |  | 3.4 | 15.3 |  | 13100 | 75 | CC(C)(C)C[C@@H]1N[C@@H](C(=O)Nc2ccc(C(N)=O)cc2F)[C@H](c2cccc(Cl)c2F)[C@]12C(=O)Nc1cc(Cl)ccc12 | 120 | 220
10 | 4450 | 9500 |  |  | 4300 | 6.7 | 6.6 | 55 |  |  | COc1cc(OCCO)ccc1NC(=O)[C@@H]1N[C@@H](CC(C)(C)C)[C@@]2(C(=O)Nc3cc(Cl)ccc32)[C@H]1c1cccc(Cl)c1F | 8 | 16
11 | 10500 | 12000 | 6 |  |  |  |  |  |  |  | COc1cc(C(N)=O)ccc1NC(=O)[C@@H]1N[C@@H](CC(C)(C)C)[C@@]2(C(=O)Nc3cc(Cl)cc(F)c32)[C@H]1c1cccc(Cl)c1F | 120 | 80
12 | 7500 | 9400 | 18 | 15 |  |  |  |  |  |  | COc1cc(C(N)=O)ccc1NC(=O)[C@@H]1N[C@@H](CC(C)(C)C)[C@@]2(C(=O)Nc3c2ccc(Cl)c3F)[C@H]1c1cccc(Cl)c1F (racemic) | 670 | 1080
